Source: ChEMBL document CHEMBL3774342, “Indole Based Weapons to Fight Antibiotic Resistance: A Structure-Activity Relationship Study” (J Med Chem, 2016)
pIC50: −log10 of the molar value. Converted amounts (≈) assume the structure as drawn.

Experiments:
[1] = tested on: Staphylococcus aureus; assay: Antimicrobial activity against Staphylococcus aureus 1199B by microdilution method; type: functional
In short: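 MIC by broth microdilution following CLSI guidelines against S. aureus SA-1199B, a strain that overexpresses norA. Run on compounds giving at least 80% EtBr efflux inhibition and on selected weaker ones.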

[2] = molecular target: T1, Quinolone resistance protein NorA (Staphylococcus aureus, UniProt P0A0J7); assay: Inhibition of NorA efflux pump in Staphylococcus aureus 1199B assessed as reduction in EtBr efflux incubated for 20 mins measured for 5 mins by real-time fluorometric analysis
T1 sequence (P0A0J7 whole entry): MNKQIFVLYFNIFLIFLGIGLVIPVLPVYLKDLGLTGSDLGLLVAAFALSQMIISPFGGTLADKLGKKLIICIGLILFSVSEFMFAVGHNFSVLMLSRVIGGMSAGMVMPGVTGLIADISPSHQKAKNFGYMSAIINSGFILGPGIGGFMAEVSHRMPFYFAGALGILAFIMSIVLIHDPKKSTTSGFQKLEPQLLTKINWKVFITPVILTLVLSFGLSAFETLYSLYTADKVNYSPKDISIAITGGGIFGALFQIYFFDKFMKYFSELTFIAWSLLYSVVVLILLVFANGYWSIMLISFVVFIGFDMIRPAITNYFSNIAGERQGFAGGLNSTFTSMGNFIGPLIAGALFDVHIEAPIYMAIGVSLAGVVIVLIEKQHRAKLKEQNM
In short: (§1)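 SA-1199B (norA-overexpressing) grown overnight in cation-supplemented Mueller-Hinton broth, diluted 25-fold and grown at 35 °C to OD600 0.7–0.8. Loaded with EtBr 25 µM plus CCCP 100 µM (final), then resuspended in fresh broth. Fluorescence read at ex 485/em 645 nm for 5 min, ± compound. Efflux inhibition in % relative to untreated cells; screened at 50 µM. IC50 from concentration series; triplicate, two technical replicates each.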

[3] = molecular target: T2, Quinolone resistance protein NorA (Staphylococcus aureus) (UniProt P0A0J7); assay: Inhibition of NorA efflux pump in Staphylococcus aureus 1199B assessed as reduction in EtBr efflux at 50 uM incubated for 20 mins measured for 5 mins by real-time fluorometric analysis; in short: as §1
T2 sequence (whole entry): T1 sequence (P0A0J7 whole entry)

[4] = Solubility of the compound in D2O solution at 25 degC by 1H NMR analysis; type: physicochemical
In short: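 1H NMR in D2O at 25 °C with TSP internal standard, following a literature procedure.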

[5] = Metabolic stability in human liver microsomes assessed as compound remaining after at 10 uM preincubated for 5 mins followed by NADPH addition measured after 30 mins by HPLC-MS/MS analysis; type: ADME; details: read-out: Stability
In short: (§2)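 Human liver microsomes at 0.5 mg protein/ml in 100 mM potassium phosphate pH 7.4. Substrate at 10 µM final, pre-incubated 5 min at 37 °C with shaking, then started with 1 mM NADPH. Quenched at 0 and 30 min with cold acetonitrile containing labetalol internal standard. Spun 12000 g, 5 min, 4 °C; supernatant analysed by UHPLC C18 HPLC-MS/MS.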

[6] = tested on: Liver microsome; assay: Drug level in human liver microsomes treated with Ethyl 5-(3-Aminopropoxy)-1-benzyl-2-methyl-(1H)-indole-3-carboxylate at 10 uM preincubated for 5 mins followed by NADPH addition measured after 30 mins by HPLC-MS/MS analysis; type: ADME; details: 0.5 h; in short: as §2
[7] = tested on: Liver microsome; assay: Drug level in human liver microsomes treated with Ethyl 1-benzyl-2-methyl-5-(3-(piperidin-1-yl)propoxy)-1H-indole-3-carboxylate at 10 uM preincubated for 5 mins followed by NADPH addition measured after 30 mins by HPLC-MS/MS analysis; type: ADME; details: 0.5 h; in short: as §2
[8] = tested on: Liver microsome; assay: Drug level in human liver microsomes treated with Ethyl 1-Benzyl-2-methyl-5-(3-(piperazin1-yl)propoxy)-(1H)-indole-3-carboxylate at 10 uM preincubated for 5 mins followed by NADPH addition measured after 30 mins by HPLC-MS/MS analysis; type: ADME; details: 0.5 h; in short: as §2
[9] = tested on: Liver microsome; assay: Drug level in human liver microsomes treated with Ethyl 1-(2-Methoxybenzyl)-2-methyl-5-(3-(piperidin-1-yl)-propoxy)-1H-indole-3-carboxylate at 10 uM preincubated for 5 mins followed by NADPH addition measured after 30 mins by HPLC-MS/MS analysis; type: ADME; details: 0.5 h; in short: as §2

Structure (SMILES)	MIC [1]	pIC50 [2]	inhibition [3]	other results
CCOC(=O)c1c(C)n(Cc2cccc(C)c2)c2ccc(OCCCN3CCCCC3)cc12	50 µg/mL (≈ 111 µM)	5.21	70.9%	–
CCOC(=O)c1c(C)n(Cc2ccccc2)c2ccc(OCCN3CCN(C)CC3)cc12	> 100 µg/mL	5.00	99.7%	–
CCOC(=O)c1c(C)n(Cc2ccccc2F)c2ccc(OCCCN3CCCCC3)cc12	> 100 µg/mL	5.32	89%	–
CCOC(=O)c1c(C)n(Cc2cccc(F)c2)c2ccc(OCCCN3CCCCC3)cc12	> 100 µg/mL	5.21	89.7%	–
CCOC(=O)c1c(C)n(Cc2ccccc2)c2ccc(OCCCN3CCOCC3)cc12	> 100 µg/mL	4.97	98.6%	–
Cc1cc2cc(OCCCN3CCCCC3)ccc2n1Cc1ccccc1	0.63 µg/mL (≈ 1.74 µM)	5.18	95.6%	solubility [4]: 70 µM (≈ 25.4 µg/mL); remaining at 0.5 h, 10 µM [5]: 100%
CCOC(=O)c1c(C)n(Cc2cccc(C(F)(F)F)c2)c2ccc(OCCCN3CCCCC3)cc12	> 100 µg/mL	4.85	12.9%	–
CCOC(=O)c1c(C)n(Cc2ccccc2)c2ccc(OCC(CF)N3CCCCC3)cc12 (stereo unspecified)	> 100 µg/mL	–	38.5%	–
CCOC(=O)c1c(C)n(Cc2ccccc2)c2ccc(OCCN(C)C)cc12	> 100 µg/mL	4.65	98.2%	–
Cc1c(C(=O)O)c2cc(OCCCN)ccc2n1Cc1ccccc1	–	–	–	Drug metabolism [6]: metabolite_detected
CCOC(=O)c1c(C)n(Cc2ccccc2)c2ccc(OCCN3CCCCC3)cc12	> 100 µg/mL	4.94	100%	–
CCOC(=O)c1c(C)n(Cc2ccc(C(F)(F)F)cc2)c2ccc(OCCCN3CCCCC3)cc12	> 100 µg/mL	4.85	77.7%	–
Cc1c(C(=O)O)c2cc(OCCCN3CCCCC3)ccc2n1Cc1ccccc1	–	–	0%	Drug metabolism [7]: metabolite_detected
CCOC(=O)c1c(C)n(Cc2ccccc2)c2ccc(OCCc3ccccc3)cc12	> 100 µg/mL	–	4.7%	–
CCOC(=O)Cc1c(C)n(Cc2ccccc2)c2ccc(OCCCN3CCCCCC3)cc12	100 µg/mL (≈ 216 µM)	5.21	98.4%	–
CCOC(=O)c1c(C)n(Cc2ccccc2)c2ccc(OCC(O)CN3CCOCC3)cc12 (stereo unspecified)	> 100 µg/mL	4.77	99%	–
CCOC(=O)c1c(C)n(Cc2ccccc2)c2ccc(OCCCN3CCCCCC3)cc12	> 100 µg/mL	–	77.4%	–
CCOC(=O)c1c(C)n(Cc2ccccc2)c2ccc(OCC(O)CN3CCCCCC3)cc12 (stereo unspecified)	100 µg/mL (≈ 215 µM)	5.17	92.8%	–
CCOC(=O)c1c(C)n(Cc2ccccc2)c2ccc(OCC(O)CN)cc12 (stereo unspecified)	> 100 µg/mL	4.77	100%	–
CCOC(=O)c1c(C)n(Cc2ccc(F)cc2)c2ccc(OCCCN3CCCCC3)cc12	> 100 µg/mL	5.06	91.1%	–
CCOC(=O)c1c(C)[nH]c2ccc(OCCCN3CCNCC3)cc12	–	–	–	Drug metabolism [8]: metabolite_detected
CCOC(=O)c1c(C)n(Cc2cccc([N+](=O)[O-])c2)c2ccc(OCCCN3CCCCC3)cc12	> 100 µg/mL	5.36	85.1%	–
CCOC(=O)c1c(C)[nH]c2ccc(OCCCN)cc12	–	–	–	Drug metabolism [6]: metabolite_detected

Structure (SMILES)	MIC [1]	pIC50 [2]	inhibition [3]	other results
CCOC(=O)c1c(C)n(Cc2ccccc2)c2ccc(OCC(N)CO)cc12 (stereo unspecified)	> 100 µg/mL	4.98	100%	–
Cc1c(C(=O)O)c2cc(OCCCN3CCNCC3)ccc2n1Cc1ccccc1	–	–	–	Drug metabolism [8]: metabolite_detected
CCOC(=O)c1c(C)n(Cc2ccccc2)c2ccc(O)cc12	> 100 µg/mL	–	1%	–
CCOC(=O)c1c(C)n(Cc2ccccc2)c2ccc(OCC(O)CN3CCCCC3)cc12 (stereo unspecified)	> 100 µg/mL	5.24	99.3%	–
CCOC(=O)c1c(C)n(Cc2ccc([N+](=O)[O-])cc2)c2ccc(OCCCN3CCCCC3)cc12	> 100 µg/mL	5.19	89.9%	–
CCOC(=O)c1c(C)n(Cc2ccccc2)c2ccc(OCCN)cc12	–	–	67.7%	–
CCOC(=O)c1c(C)n(Cc2ccccc2)c2ccc([N+](=O)[O-])cc12	–	–	9.1%	–
CCOC(=O)c1c(C)n(Cc2ccccc2C)c2ccc(OCCCN3CCCCC3)cc12	25 µg/mL (≈ 55.7 µM)	5.32	54%	–
CCOC(=O)c1c(C)n(Cc2ccccc2O)c2ccc(OCCCN3CCCCC3)cc12	–	–	–	Drug metabolism [9]: metabolite_detected
CCOC(=O)c1c(C)n(Cc2ccccc2)c2ccc(OCCCCN3CCNCC3)cc12	> 100 µg/mL	–	71.9%	–
CCOC(=O)c1c(C)n(CCc2ccccc2)c2ccc(OCCCN3CCCCC3)cc12	> 100 µg/mL	4.86	99.3%	–
CCOC(=O)c1c(C)n(Cc2ccccc2)c2ccc(OCCCN3CCC(F)(F)CC3)cc12	–	–	25.9%	–
CCOC(=O)c1c(C)n(Cc2ccccc2)c2ccc(OCCCNCc3ccccc3)cc12	–	–	45.4%	–
CCOC(=O)c1c(C)n(Cc2ccccc2)c2ccc(OC(C)=O)cc12	–	–	20.4%	–
CCOC(=O)c1c(C)n(Cc2ccccc2)c2ccc(C(F)(F)F)cc12	–	–	36.6%	–
CCOC(=O)c1c(C)n(Cc2ccc(OC)cc2)c2ccc(OCCCN3CCCCC3)cc12	> 100 µg/mL	5.15	77.7%	–
CCOC(=O)c1c(C)n(Cc2ccccc2[N+](=O)[O-])c2ccc(OCCCN3CCCCC3)cc12	> 100 µg/mL	5.20	91.8%	solubility [4]: 14 µM (≈ 6.71 µg/mL); remaining at 0.5 h, 10 µM [5]: 89%
CCOC(=O)c1c(C)n(Cc2ccccc2)c2ccc(OCCCN3CCN(C)CC3)cc12	> 100 µg/mL	4.92	100%	–
CCOC(=O)c1c(C)n(Cc2cccc(OC)c2)c2ccc(OCCCN3CCCCC3)cc12	> 100 µg/mL	5.14	77.1%	–
CCOC(=O)c1c(C)n(Cc2ccccc2)c2ccc(OCCN3CCOCC3)cc12	> 100 µg/mL	4.77	90.9%	–
CCOC(=O)c1c(C)n(Cc2ccccc2)c2ccc(OCCCCN)cc12	100 µg/mL (≈ 263 µM)	5.17	93.7%	–
CCOC(=O)c1c(C)n(Cc2ccc(C)cc2)c2ccc(OCCCN3CCCCC3)cc12	25 µg/mL (≈ 55.7 µM)	5.17	58.3%	–
